Data from ChEMBL document CHEMBL1649117, “GRL-02031, a novel nonpeptidic protease inhibitor (PI) containing a stereochemically defined fused cyclopentanyltetrahydrofuran potent against multi-PI-resistant human immunodeficiency virus type 1 in vitro” (Antimicrob Agents Chemother, 2009).

Experiments:
[1] = test system: Human immunodeficiency virus 1; experiment: Ratio of EC50 for HIV1 NL4-3 harboring L10F/M46I/I54V/V82A amino acid substitution in protease encoding region to EC50 for HIV1 NL4-3; assay type: functional
In short: (§1)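 MT-4 cells (10^5/ml) infected with 100 TCID50s of PI-selected HIV-1NL4-3 variants or the parental strain, with or without serial drug concentrations, at 37°C. Day 7 supernatant p24 Gag measured by chemiluminescent enzyme immunoassay. […] Triplicate. Ratio is variant EC50 over wild-type EC50.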

[2] = test system: Human immunodeficiency virus 1; experiment: Ratio of EC50 for HIV1 B harboring L10I/I15V/E35D/N37E/K45R/I54V/L63P/A71V/V82T/L90M/I93L/C95F in protease encoding region to EC50 for HIV1 ERS104pre; assay type: functional
[3] = Selectivity index, ratio of CC50 for human MT2 cells to EC50 for HIV1 LAI; assay type: toxicity, cell-based; conditions: read-out: Selectivity Index
[4] = test system: Human immunodeficiency virus 1; experiment: Antiviral activity against HIV1 JSL harboring L10I/L24I/L33F/E35D/M36I/N37S/M46L/I54V/R57K/I62V/L63P/A71V/G73S/82A in protease encoding region infected in human PHA-PBC assessed as inhibition of p24 Gag protein production by ELISA; assay type: functional, organism-based; conditions: Human immunodeficiency virus 1, JSL
In short: (§2)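 Phytohemagglutinin-stimulated PBMs (10^6/ml) infected with 50 TCID50s of each primary isolate, cultured with or without drug in 10-fold serial dilutions. On day 7, supernatant p24 Gag was measured by automated chemiluminescent enzyme immunoassay. […] Triplicate.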

[5] = test system: Human immunodeficiency virus 1; experiment: Antiviral activity against HIV1 A harboring L10I/I15V/E35D/N37E/K45R/I54V/L63P/A71V/V82T/L90M/I93L/C95F in protease encoding region infected in human PHA-PBC assessed as inhibition of p24 Gag protein production by ELISA; assay type: functional, organism-based; conditions: Human immunodeficiency virus 1, A
In short: (§3)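 Phytohemagglutinin-stimulated PBMs (10^6/ml) infected with 50 TCID50s of each primary isolate, cultured with or without drug in 10-fold serial dilutions. On day 7, supernatant p24 Gag was measured by automated chemiluminescent enzyme immunoassay. Triplicate.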

[6] = test system: Human immunodeficiency virus 1; experiment: Antiviral activity against HIV1 MM harboring L10I/K43T/M46L/I54V/L63P/A71V/V82A/L90M/Q92K in protease encoding region infected in human PHA-PBC assessed as inhibition of p24 Gag protein production by ELISA; assay type: functional, organism-based; conditions: Human immunodeficiency virus 1, MM; in short: as §2
[7] = test system: Human immunodeficiency virus 1; experiment: Antiviral activity against HIV1 NL4-3 harboring L10I/G48V/I54V/L90M amino acid substitution in protease encoding region infected in human MT4 cells assessed as inhibition of p24 Gag protein production selected at 5 uM of saquinavir by ELISA; assay type: functional, organism-based; conditions: Human immunodeficiency virus 1, NL4-3, MT4
In short: (§4)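 HIV-1NL4-3 (500 TCID50s) was passaged in MT-4 cells, starting at 0.01–0.03 µM PI and raising the drug generally two- to threefold as virus propagated. Cell-free passage used day-7 supernatants. Variants were then tested in MT-4 cells (10^5/ml) with 100 TCID50s, with or without drug, at 37°C. Day-7 p24 Gag was read by chemiluminescent immunoassay; EC50 vs drug-free control; triplicate.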

[8] = test system: Human immunodeficiency virus 1; experiment: Antiviral activity against HIV1 NL4-3 harboring L10F/L33F/M46I/I47V/Q58E/V82I/I84V/I85V amino acid substitution in protease encoding region infected in human MT4 cells assessed as inhibition of p24 Gag protein production selected at 5 uM of GRL-02031 by ELISA; assay type: functional, organism-based; conditions: Human immunodeficiency virus 1, NL4-3, MT4
In short: (§5)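 Cell-free passage used day-7 supernatants. Variants were then tested in MT-4 cells (10^5/ml) with 100 TCID50s, with or without drug, at 37°C. Day-7 p24 Gag was read by chemiluminescent immunoassay; EC50 vs drug-free control; triplicate.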

[9] = test system: Human immunodeficiency virus 1; experiment: Antiviral activity against HIV1 ERS104pre infected in human PHA-PBC assessed as inhibition of p24 Gag protein production by ELISA; assay type: functional, organism-based; conditions: Human immunodeficiency virus 1, ERS104pre; in short: as §3
[10] = test system: Human immunodeficiency virus 1; experiment: Ratio of EC50 for HIV1 NL4-3 harboring L10I/G48V/I54V/L90M amino acid substitution in protease encoding region to EC50 for HIV1 NL4-3; assay type: functional; in short: as §1
[11] = test system: Human immunodeficiency virus 1; experiment: Ratio of EC50 for HIV1 NL4-3 harboring L10F/D30N/K45I/A71V/T74S amino acid substitution in protease encoding region to EC50 for HIV1 NL4-3; assay type: functional
[12] = test system: Human immunodeficiency virus 1; experiment: Ratio of EC50 for HIV1 G harboring L10I/V11I/T12E/I15V/L19I/R41K/M46L/L63P/A71T/V82A/L90M in protease encoding region to EC50 for HIV1 ERS104pre; assay type: functional
[13] = test system: Human immunodeficiency virus 1; experiment: Ratio of EC50 for HIV1 NL4-3 harboring L23I/K43I/M46I/I50L/G51A/A71V amino acid substitution in protease encoding region to EC50 for HIV1 NL4-3; assay type: functional; in short: as §1
[14] = test system: Human immunodeficiency virus 1; experiment: Ratio of EC50 for HIV1 TM harboring L10I/K14R/R41K/M46L/I54V/L63P/A71V/V82A/L90M/I93L in protease encoding region to EC50 for HIV1 ERS104pre; assay type: functional
In short: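 PHA-stimulated PBMs (10^6/ml) infected with 50 TCID50s of primary HIV-1 isolate and cultured with 10-fold serial drug dilutions. Day 7 supernatant p24 Gag measured by chemiluminescent enzyme immunoassay. […] Triplicate. Ratio is resistant isolate EC50 over reference isolate EC50.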

[15] = test system: Human immunodeficiency virus 1; experiment: Antiviral activity against HIV1 B harboring L10I/I15V/E35D/N37E/K45R/I54V/L63P/A71V/V82T/L90M/I93L/C95F in protease encoding region infected in human PHA-PBC assessed as inhibition of p24 Gag protein production by ELISA; assay type: functional, organism-based; conditions: Human immunodeficiency virus 1, B; in short: as §2
[16] = test system: Human immunodeficiency virus 1; experiment: Antiviral activity against HIV1 NL4-3 harboring L10F/V32I/M46I/I54M//A71V/I84V amino acid substitution in protease encoding region infected in human MT4 cells assessed as inhibition of p24 Gag protein production selected at 5 uM of amprenavir by ELISA; assay type: functional, organism-based; conditions: Human immunodeficiency virus 1, NL4-3, MT4; in short: as §5
[17] = test system: Human immunodeficiency virus 1; experiment: Antiviral activity against HIV1 NL4-3 harboring M46I/V82F/I84V amino acid substitution in protease encoding region infected in human MT4 cells assessed as inhibition of p24 Gag protein production selected at 5 uM of ritonavir by ELISA; assay type: functional, organism-based; conditions: Human immunodeficiency virus 1, NL4-3, MT4; in short: as §4
[18] = test system: Human immunodeficiency virus 1; experiment: Ratio of EC50 for HIV1 MM harboring L10I/K43T/M46L/I54V/L63P/A71V/V82A/L90M/Q92K in protease encoding region infected to EC50 for HIV1 ERS104pre; assay type: functional
[19] = test system: Human immunodeficiency virus 1; experiment: Antiviral activity against HIV1 C harboring L10I/I15V/K20R/L24I/M36I/M46L/I54V/I62V/L63P/K70Q/V82A/L89M in protease encoding region infected in human PHA-PBC assessed as inhibition of p24 Gag protein production by ELISA; assay type: functional, organism-based; conditions: Human immunodeficiency virus 1, C; in short: as §2
[20] = test system: Human immunodeficiency virus 1; experiment: Ratio of EC50 for HIV1 NL4-3 harboring L10F/V32I/M46I/I54M//A71V/I84V amino acid substitution in protease encoding region to EC50 for HIV1 NL4-3; assay type: functional; in short: as §1

Compound | Ratio EC50 [1] | Ratio EC50 [2] | selectivity ratio [3] | EC50 [4] [nM] | EC50 [5] [nM] | EC50 [6] [nM] | EC50 [7] [nM] | EC50 [8] [nM] | EC50 [9] [nM] | Ratio EC50 [10] | Ratio EC50 [11] | Ratio EC50 [12] | Ratio EC50 [13] | Ratio EC50 [14] | EC50 [15] [nM] | EC50 [16] [nM] | EC50 [17] [nM] | Ratio EC50 [18] | EC50 [19] [nM] | Ratio EC50 [20]
COc1ccc(S(=O)(=O)N(C[C@@H]2CCC(=O)N2)C[C@@H](O)[C@H](Cc2ccccc2)NC(=O)O[C@@H]2C[C@@H]3CCO[C@@H]3C2)cc1 | 2 | 1 | > 3600 | 43 | 14 | 41 | 140 | > 1000 | 27 | 6 | 2 | 1 | 1 | 1 | 29 | 37 | 77 | 2 | 27 | 2
CC(C)CN(C[C@@H](O)[C@H](Cc1ccccc1)NC(=O)O[C@H]1CCOC1)S(=O)(=O)c1ccc(N)cc1 | 11 | 12 | > 3000 | 660 | 160 | 400 | 210 | 210 |  | 8 | 3 | 9 | 6 | 14 | 310 | > 1000 | 430 | 16 | 220 | >36
Cc1c(O)cccc1C(=O)N[C@@H](CSc1ccccc1)[C@H](O)CN1C[C@H]2CCCC[C@H]2C[C@H]1C(=O)NC(C)(C)C | 28 | >63 |  | > 1000 | 330 | > 1000 | 320 | 11 | 16 | 18 | >56 | 14 | 12 | >63 | > 1000 | 170 | 240 | >63 | 360 | 10
CC(C)(C)NC(=O)[C@@H]1C[C@@H]2CCCC[C@@H]2CN1C[C@@H](O)[C@H](Cc1ccccc1)NC(=O)[C@H](CC(N)=O)NC(=O)c1ccc2ccccc2n1 | 4 | 33 | 710 | 320 | 100 |  | > 1000 | 8 | 9 | >125 | 4 | 3 | 4 | 30 | 300 | 16 | 10 | 30 |  | 2
CC(C)(C)NC(=O)[C@@H]1CN(Cc2cccnc2)CCN1C[C@@H](O)C[C@@H](Cc1ccccc1)C(=O)N[C@H]1c2ccccc2C[C@H]1O.O | >71 | >48 | 1600 | > 1000 | > 1000 | > 1000 | > 1000 | 44 |  | >71 | 19 | 16 | 24 | >48 | > 1000 | 220 | 300 | >48 | > 1000 | 16
